Laboratory results from ChEMBL document CHEMBL1149127, “Synthesis and antitubulin activity of N1- and N4-substituted 3,5-dinitro sulfanilamides against African trypanosomes and Leishmania” (J Med Chem, 2004).

Columns and labels:
PC-3 = assay: In vitro cytotoxicity against mouse PC3 prostate cancer cell line.; type: functional, cell-based; conditions: Homo sapiens
Leishmania donovani [1] = assay: Inhibitory concentration against Leishmania donovani axenic amastigotes was determined in vitro; type: functional, organism-based
Leishmania donovani [2] = assay: Inhibition percentage of Leishmanial tubulin assembly at a concentration of 10 uM.
Outline: (§1)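 Leishmanial tubulin turbidity assay. Compounds added in 50% DMSO. Assembly started on ice by adding cold GTP in 25% DMSO. Turbidity followed at 351 nm while warming to 30 °C. Single-concentration tests run at 10 µM.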

J774 = assay: In vitro cytotoxicity against mouse J774 macrophages.; type: functional, cell-based
Trypanosoma brucei = assay: microbe, parasite or virus in culture; type: functional, organism-based
Tubulin (Sus scrofa) = Tubulin (Sus scrofa) (UniProt P02554+P02550); assay: Inhibition of porcine brain tubulin assembly at 40 uM
Tubulin (Sus scrofa), sequence (P02550 whole entry, looked up): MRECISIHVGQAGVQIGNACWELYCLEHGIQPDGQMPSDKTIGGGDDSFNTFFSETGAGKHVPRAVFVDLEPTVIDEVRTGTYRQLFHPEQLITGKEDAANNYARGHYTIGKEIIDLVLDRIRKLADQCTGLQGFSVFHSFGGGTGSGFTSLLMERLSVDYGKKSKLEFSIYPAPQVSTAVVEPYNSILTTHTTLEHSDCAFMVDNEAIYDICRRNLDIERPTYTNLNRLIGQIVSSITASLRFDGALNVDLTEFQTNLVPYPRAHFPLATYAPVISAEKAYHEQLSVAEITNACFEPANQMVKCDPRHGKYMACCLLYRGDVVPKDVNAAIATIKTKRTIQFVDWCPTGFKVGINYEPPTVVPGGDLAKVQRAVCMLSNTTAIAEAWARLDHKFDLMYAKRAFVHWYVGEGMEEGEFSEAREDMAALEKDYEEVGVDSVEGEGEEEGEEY
Tubulin (Sus scrofa), sequence (P02554 whole entry, looked up): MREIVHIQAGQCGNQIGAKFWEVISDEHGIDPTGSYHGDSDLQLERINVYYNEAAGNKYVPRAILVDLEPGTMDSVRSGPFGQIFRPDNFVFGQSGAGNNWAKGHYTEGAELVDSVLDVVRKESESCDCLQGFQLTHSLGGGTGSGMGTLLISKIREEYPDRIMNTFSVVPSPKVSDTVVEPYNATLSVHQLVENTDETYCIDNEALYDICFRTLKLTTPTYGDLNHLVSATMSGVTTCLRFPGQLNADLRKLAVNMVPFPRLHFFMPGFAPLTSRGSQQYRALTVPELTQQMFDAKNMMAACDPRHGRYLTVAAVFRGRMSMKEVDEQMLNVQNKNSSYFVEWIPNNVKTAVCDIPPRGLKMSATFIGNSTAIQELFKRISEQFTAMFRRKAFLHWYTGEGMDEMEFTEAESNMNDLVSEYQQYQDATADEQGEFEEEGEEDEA
Outline: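 Porcine brain tubulin purified by DEAE-Sepharose and a warm assembly cycle. Compound at 40 µM added in 100% DMSO. Assembly started on ice with cold GTP in water. Turbidity read at 351 nm while warming to 37 °C. Percent inhibition determined.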

[3] = Inhibition of Leishmanial tubulin assembly; design: species or system Leishmania donovani; outline: as §1
[4] = test system: Tubulin (Leishmania donovani); assay: Inhibition percentage of Leishmanial tubulin assembly at a concentration of 10 uM
[5] = Tested for toxicity against mice by intraperitoneal administration; No signs of toxicity; conditions: mouse, in vivo, ip
Mus musculus [6] = assay: Tested against Trypanosoma brucei strain ST1B 795 in mice as cured to tested at 20 mg/kg/day administered intraperitoneally; 0/4; type: functional; conditions: route intraperitoneal
Mus musculus [7] = assay: Average survival time for mice infected with Trypanosoma brucei ST1B 795 when treated with 20 mg/kg administered intraperitoneally; type: functional; conditions: route intraperitoneal
Outline: (§2)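 Female NMRI mice (20-25 g) were infected ip with 10⁴ T. b. brucei STIB 795 bloodstream forms and randomly assigned to groups of four. Starting 4 days after infection, 20 mg/kg was given ip for 4 consecutive days. Vehicle was DMSO diluted with water, with final DMSO below 10%. Day of death was recorded for each mouse.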

Mus musculus [8] = assay: Average survival time for mice infected with Trypanosoma brucei ST1B 795 when treated with 20 mg/kg administered i.p.; type: functional; conditions: route intraperitoneal; outline: as §2

## CCCN(CCC)c1c([N+](=O)[O-])cc(S(=O)(=O)Nc2cccc(C)c2)cc1[N+](=O)[O-]
PC-3
  IC50: 25 µM
Leishmania donovani [1]
  IC50: 23 µM
Leishmania donovani [2]
  inhibition: < 20%
J774
  IC50: 16 µM
Trypanosoma brucei
  IC50: 1.9 µM
Tubulin (Sus scrofa)
  inhibition: < 20%

## CCCN(CCC)c1c([N+](=O)[O-])cc(S(=O)(=O)N(c2ccccc2)c2ccccc2)cc1[N+](=O)[O-]
PC-3
  IC50: > 100 µM
Leishmania donovani [1]
  IC50: > 100 µM
J774
  IC50: > 100 µM
Trypanosoma brucei
  IC50: 7 µM

## CCCCNS(=O)(=O)c1cc([N+](=O)[O-])c(N(CCC)CCC)c([N+](=O)[O-])c1
Leishmania donovani [1]
  IC50: 50 µM
Trypanosoma brucei
  IC50: 12 µM
Tubulin (Sus scrofa)
  inhibition: < 20%

## CCCN(CCC)c1c([N+](=O)[O-])cc(S(=O)(=O)Nc2cccc(OC)c2)cc1[N+](=O)[O-]
PC-3
  IC50: 36 µM
Leishmania donovani [1]
  IC50: 8.1 µM
Leishmania donovani [2]
  inhibition: 39%
J774
  IC50: 25 µM
Trypanosoma brucei
  IC50: 1.3 µM
Tubulin (Sus scrofa)
  inhibition: < 20%

## CCCN(CCC)c1c([N+](=O)[O-])cc(S(=O)(=O)NC2CC2)cc1[N+](=O)[O-]
Leishmania donovani [1]
  IC50: 43 µM
Trypanosoma brucei
  IC50: 3.4 µM

## CCCN(CCC)c1c([N+](=O)[O-])cc(S(=O)(=O)N2CCOCC2)cc1[N+](=O)[O-]
Leishmania donovani [1]
  IC50: > 100 µM
Trypanosoma brucei
  IC50: > 100 µM

## CCCCCNS(=O)(=O)c1cc([N+](=O)[O-])c(N(CCC)CCC)c([N+](=O)[O-])c1
Leishmania donovani [1]
  IC50: 43 µM
Trypanosoma brucei
  IC50: 17 µM

## CCCNS(=O)(=O)c1cc([N+](=O)[O-])c(N(CCC)CCC)c([N+](=O)[O-])c1
Leishmania donovani [1]
  IC50: 54 µM
Leishmania donovani [2]
  inhibition: < 20%
Trypanosoma brucei
  IC50: 8.9 µM

## CCCN(CCC)c1c([N+](=O)[O-])cc(S(=O)(=O)NCC)cc1[N+](=O)[O-]
Leishmania donovani [1]
  IC50: > 100 µM
Trypanosoma brucei
  IC50: 5.4 µM

## CCCN(CCC)c1c([N+](=O)[O-])cc(S(=O)(=O)Nc2ccc(Cl)cc2)cc1[N+](=O)[O-]
PC-3
  IC50: 16 µM
Leishmania donovani [1]
  IC50: 13 µM
Leishmania donovani [2]
  inhibition: < 20%
J774
  IC50: 10 µM
Trypanosoma brucei
  IC50: 13 µM
Tubulin (Sus scrofa)
  inhibition: < 20%

## CCCN(CCC)c1c([N+](=O)[O-])cc(S(=O)(=O)Nc2ccc(C)cc2)cc1[N+](=O)[O-]
PC-3
  IC50: 21 µM
Leishmania donovani [1]
  IC50: 32 µM
Leishmania donovani [2]
  inhibition: < 20%
J774
  IC50: 11 µM
Trypanosoma brucei
  IC50: 13 µM
Tubulin (Sus scrofa)
  inhibition: < 20%

## CCCN(CCC)c1c([N+](=O)[O-])cc(S(=O)(=O)Nc2cc(Cl)cc(Cl)c2)cc1[N+](=O)[O-]
[3]
  IC50: 5.8 µM
PC-3
  IC50: 11 µM
Leishmania donovani [1]
  IC50: 3.7 µM
Leishmania donovani [2]
  inhibition: 102%
J774
  IC50: 5.1 µM
Trypanosoma brucei
  IC50: 8 µM
Tubulin (Sus scrofa)
  inhibition: < 20%

## CCCN(CCC)c1c([N+](=O)[O-])cc(S(N)(=O)=O)cc1[N+](=O)[O-] [ORYZALIN]
PC-3
  IC50: 56 µM
Leishmania donovani [1]
  IC50: 65 µM
J774
  IC50: 44 µM
Trypanosoma brucei
  IC50: 12 µM

## CCCN(CCC)c1c([N+](=O)[O-])cc(S(=O)(=O)NC2CCCC2)cc1[N+](=O)[O-]
[4]
  inhibition: < 20%
Leishmania donovani [1]
  IC50: 50 µM
[5]
  Dose: No signs of toxicity
Trypanosoma brucei
  IC50: 11 µM
Mus musculus [6]
  Activity: 0

## CCN(CC)c1c([N+](=O)[O-])cc(S(=O)(=O)Nc2ccccc2)cc1[N+](=O)[O-]
PC-3
  IC50: 56 µM
Leishmania donovani [1]
  IC50: 11 µM
Leishmania donovani [2]
  inhibition: < 20%
J774
  IC50: 48 µM
Trypanosoma brucei
  IC50: 2.8 µM
Tubulin (Sus scrofa)
  inhibition: < 20%

## CCCN(CCC)c1c([N+](=O)[O-])cc(S(=O)(=O)NC)cc1[N+](=O)[O-]
Leishmania donovani [1]
  IC50: > 100 µM
Leishmania donovani [2]
  inhibition: < 20%
Trypanosoma brucei
  IC50: 5.3 µM
Tubulin (Sus scrofa)
  inhibition: < 20%

## CCCN(CCC)c1c([N+](=O)[O-])cc(S(=O)(=O)NC(C)C)cc1[N+](=O)[O-]
Leishmania donovani [1]
  IC50: > 100 µM
Trypanosoma brucei
  IC50: 4.1 µM

## CCCN(CCC)c1c([N+](=O)[O-])cc(S(=O)(=O)N2CCCC2)cc1[N+](=O)[O-]
Leishmania donovani [1]
  IC50: 47 µM
Trypanosoma brucei
  IC50: 6.5 µM

## CCCN(CCC)c1c([N+](=O)[O-])cc(S(=O)(=O)N(C)C)cc1[N+](=O)[O-]
Leishmania donovani [1]
  IC50: > 100 µM
Trypanosoma brucei
  IC50: 5.8 µM

## CCCCCCNS(=O)(=O)c1cc([N+](=O)[O-])c(N(CCC)CCC)c([N+](=O)[O-])c1
Leishmania donovani [1]
  IC50: 26 µM
Trypanosoma brucei
  IC50: 15 µM

## CCCCCCN(CCCCCC)S(=O)(=O)c1cc([N+](=O)[O-])c(N(CCC)CCC)c([N+](=O)[O-])c1
Leishmania donovani [1]
  IC50: > 100 µM
Trypanosoma brucei
  IC50: > 50 µM

## CCCN(CCC)c1c([N+](=O)[O-])cc(S(=O)(=O)N(CC)CC)cc1[N+](=O)[O-]
Leishmania donovani [1]
  IC50: 27 µM
Trypanosoma brucei
  IC50: 8.3 µM

## COc1cc2cc(c1Cl)N(C)C(=O)C[C@H](OC(=O)C(C)C)[C@]1(C)O[C@@H]1[C@H](C)[C@@H]1C[C@@](O)(NC(=O)O1)[C@H](OC)/C=C/C=C(\C)C2 [ANSAMITOCIN P3]
PC-3
  IC50: 6e-05 µM
J774
  IC50: 0.00047 µM

## CCCN(CCC)c1c([N+](=O)[O-])cc(S(=O)(=O)Nc2ccc(Cl)c(Cl)c2)cc1[N+](=O)[O-]
PC-3
  IC50: 15 µM
Leishmania donovani [1]
  IC50: 5 µM
Leishmania donovani [2]
  inhibition: < 20%
J774
  IC50: 7.2 µM
Trypanosoma brucei
  IC50: 7.9 µM
Tubulin (Sus scrofa)
  inhibition: < 20%

## CCCN(CCC)c1c([N+](=O)[O-])cc(S(=O)(=O)N(CCC)CCC)cc1[N+](=O)[O-]
Leishmania donovani [1]
  IC50: 55 µM
Trypanosoma brucei
  IC50: 17 µM

## CCCCN(CCCC)S(=O)(=O)c1cc([N+](=O)[O-])c(N(CCC)CCC)c([N+](=O)[O-])c1
Leishmania donovani [1]
  IC50: 48 µM
Trypanosoma brucei
  IC50: 38 µM

## CCCN(CCC)c1c([N+](=O)[O-])cc(S(=O)(=O)Nc2cccc(Cl)c2)cc1[N+](=O)[O-]
PC-3
  IC50: 18 µM
Leishmania donovani [1]
  IC50: 5.5 µM
Leishmania donovani [2]
  inhibition: 57%
J774
  IC50: 8.7 µM
Trypanosoma brucei
  IC50: 2.1 µM
Tubulin (Sus scrofa)
  inhibition: < 20%

## Cc1ccc(C(=O)Nc2ccc(S(=O)(=O)O)c3cc(S(=O)(=O)O)cc(S(=O)(=O)O)c23)cc1NC(=O)c1cccc(NC(=O)Nc2cccc(C(=O)Nc3cc(C(=O)Nc4ccc(S(=O)(=O)O)c5cc(S(=O)(=O)O)cc(S(=O)(=O)O)c45)ccc3C)c2)c1 [SURAMIN]
Trypanosoma brucei
  IC50: 0.21 µM

## CCCCN(CCCC)c1c([N+](=O)[O-])cc(S(=O)(=O)Nc2ccccc2)cc1[N+](=O)[O-]
[3]
  IC50: 6.9 µM
PC-3
  IC50: 13 µM
Leishmania donovani [1]
  IC50: 2.6 µM
Leishmania donovani [2]
  inhibition: 104%
J774
  IC50: 12 µM
[5]
  Dose: 20 mg/kg
Trypanosoma brucei
  IC50: 0.12 µM
Mus musculus [7]
  Survival: 8 days
Tubulin (Sus scrofa)
  inhibition: < 20%
Mus musculus [6]
  Activity: 0

## N=C(N)c1ccc(OCCCCCOc2ccc(C(=N)N)cc2)cc1 [PENTAMIDINE]
Trypanosoma brucei
  IC50: 0.013 µM

## CCCN(CCC)c1c([N+](=O)[O-])cc(S(=O)(=O)Nc2ccc(OC)cc2)cc1[N+](=O)[O-]
PC-3
  IC50: 31 µM
Leishmania donovani [1]
  IC50: 32 µM
Leishmania donovani [2]
  inhibition: < 20%
J774
  IC50: 15 µM
[5]
  Dose: No signs of toxicity
Trypanosoma brucei
  IC50: 19 µM
Tubulin (Sus scrofa)
  inhibition: < 20%
Mus musculus [6]
  Activity: 0

## CCCN(CCC)c1c([N+](=O)[O-])cc(S(=O)(=O)Nc2ccccc2)cc1[N+](=O)[O-]
[3]
  IC50: 6.7 µM
PC-3
  IC50: 31 µM
Leishmania donovani [1]
  IC50: 5 µM
Leishmania donovani [2]
  inhibition: 89%
J774
  IC50: 28 µM
[5]
  Dose: 20 mg/kg
Trypanosoma brucei
  IC50: 0.41 µM
Tubulin (Sus scrofa)
  inhibition: 14%
Mus musculus [6]
  Activity: 0
Mus musculus [8]
  Survival: 8 days

## CCCN(CCC)c1c([N+](=O)[O-])cc(S(=O)(=O)Nc2ccccn2)cc1[N+](=O)[O-]
Leishmania donovani [1]
  IC50: 60 µM
J774
  IC50: 45 µM
Trypanosoma brucei
  IC50: 9.2 µM

## CCCN(CCC)c1c([N+](=O)[O-])cc(S(=O)(=O)N(C)c2ccccc2)cc1[N+](=O)[O-]
PC-3
  IC50: > 100 µM
Leishmania donovani [1]
  IC50: 21 µM
Leishmania donovani [2]
  inhibition: < 20%
J774
  IC50: 11 µM
Trypanosoma brucei
  IC50: 1 µM
